Experimental data published in ChEMBL document CHEMBL1125294, “Chromophore-modified antineoplastic imidazoacridinones. Synthesis and activity against murine leukemias” (J Med Chem, 1992).
Values joined by “and” are separate entries in the source; they are usually repeats but may differ in a detail not shown here. Equal values may be shown once.

Experiments:
L1210 = test: In vitro inhibitory activity against murine L1210 leukemia; format: functional, cell-based; conditions: Mus musculus
Procedure, shortened: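 Mouse L1210 leukemia cells were grown in RPMI 1640 with 5% fetal calf serum, penicillin and streptomycin, at 37 °C in 5% CO2. Cells were seeded at 5×10^4 cells/mL and exposed to four concentrations of compound dissolved in 50% ethanol.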

Mus musculus [1] = test: Antineoplastic activity was evaluated in vivo against murine leukemia P388 (i.p./i.p.; days 1-5) and optimum dose was reported; format: functional
Procedure, shortened: (§1)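 BDF1 mice given 10^6 P388 lymphocytic leukemia cells ip on day 0, then treated ip on days 1-5 following NCI protocols. Full dose-response runs spanned ineffective to clearly toxic doses. Mean survival time was taken per group of eight mice and expressed as % T/C. The optimal dose is the one giving the highest T/C.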

Mus musculus [2] = test: Antineoplastic activity was evaluated in vivo against murine leukemia P388 (i.p./i.p.; days 1-5) and optimum dose was reported;120; format: functional; procedure, shortened: as §1
[3] = Toxicity in CDF1 male mice following a single intraperitoneal administration; format: organism-based; conditions: CDF1, mouse, in vivo, ip
Procedure, shortened: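 Acute toxicity after one ip dose in male CDF1 mice. The read-out is the LD50, given as preliminary estimates that are either a dose range or a bound in mg/kg.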

Mus musculus [4] = test: In vivo % T/C activity was measured against P388 leukemia;250; format: functional; procedure, shortened: as §1
Mus musculus [5] = test: In vivo % T/C activity was measured against P388 leukemia; 210; format: functional; procedure, shortened: as §1
Mus musculus [6] = test: In vivo % T/C activity was measured against P388 leukemia; 290; format: functional; procedure, shortened: as §1
Mus musculus [7] = test: In vivo % T/C activity was measured against P388 leukemia; 155; format: functional; procedure, shortened: as §1
Mus musculus [8] = test: In vivo % T/C activity was measured against P388 leukemia; format: functional; procedure, shortened: as §1

| IC50 (L1210) | Structure (SMILES) | Optimal dose (Mus musculus [1]) [mg kg-1 injection-1] | also measured |
| --- | --- | --- | --- |
| 1.1 µg/mL and 2.5 µM | CCN(CC)CCCNc1ccc2ncn3c4ccc(OC)cc4c(=O)c1c23 | 150 | – |
| 1.4 µg/mL and 3.2 µM | COc1ccc2c(c1)c(=O)c1c(NCCCN(C)C)ccc3nc(C)n2c31 | 150 | – |
| 0.08 µg/mL and 180 nM | CCN(CC)CCCNc1ccc2ncn3c4ccc(O)cc4c(=O)c1c23 | 25 | – |
| 0.7 µg/mL and 1.55 µM | CCN(CC)CCNc1ccc2nc(C)n3c4ccc(OC)cc4c(=O)c1c23 | – | Optimal dose (Mus musculus [2]): 150 mg kg-1 injection-1 |
| 0.02 µg/mL and 48 nM | CN(C)CCNc1ccc2ncn3c4ccc(O)cc4c(=O)c1c23 | 12.5 | T/C (Mus musculus [5]): 210% |
| 3.5 µg/mL and 8.2 µM | COc1ccc2c(c1)c(=O)c1c(NCCCN(C)C)ccc3ncn2c31 | 150 | – |
| 0.014 µg/mL and 34 nM | CN(C)CCCNc1ccc2ncn3c4ccc(O)cc4c(=O)c1c23 | 5 | – |
| 0.1 µg/mL and 230 nM | Cc1nc2ccc(NCCCN(C)C)c3c(=O)c4cc(O)ccc4n1c23 | 100 | – |
| 0.4 µg/mL and 890 nM | CCN(CC)CCCNc1ccc2nc(C)n3c4ccc(O)cc4c(=O)c1c23 | 25 | T/C (Mus musculus [7]): 150% |
| 0.34 µg/mL and 770 nM | COc1ccc2c(c1)c(=O)c1c(NCCN(C)C)ccc3nc(C)n2c31 | 150 | – |

More lines, now with the values behind:

| Structure (SMILES) | IC50 (L1210) | Optimal dose (Mus musculus [1]) [mg kg-1 injection-1] | also measured |
| --- | --- | --- | --- |
| Cc1nc2ccc(NCCN(C)C)c3c(=O)c4cc(O)ccc4n1c23 | 0.06 µg/mL and 135 nM | 12.5 | LD50 [3]: 250 mg/kg; T/C (Mus musculus [4]): 200% |
| CCN(CC)CCNc1ccc2ncn3c4ccc(OC)cc4c(=O)c1c23 | 0.78 µg/mL and 1.8 µM | 100 | LD50 [3]: 500 mg/kg |
| CCN(CC)CCNc1ccc2nc(C)n3c4ccc(O)cc4c(=O)c1c23 | 0.11 µg/mL and 250 nM | 75 | LD50 [3]: 500 mg/kg; T/C (Mus musculus [6]): 280% |
| CCN(CC)CCCNc1ccc2nc(C)n3c4ccc(OC)cc4c(=O)c1c23 | 0.7 µg/mL and 1.4 µM | 150 | – |
| COc1ccc2c(c1)c(=O)c1c(NCCN(C)C)ccc3ncn2c31 | 0.65 µg/mL and 1.65 µM | 100 | – |
| O=C1c2ccccc2C(=O)c2c(NCCNCCO)ccc(NCCNCCO)c21 [AMETANTRONE] | 1.77 µg/mL and 3.65 µM | 12.5 | T/C (Mus musculus [8]): 300% |
| CCN(CC)CCNc1ccc2ncn3c4ccc(O)cc4c(=O)c1c23 [C-1311] | 0.013 µg/mL and 31 nM | 5 | LD50 [3]: > 200 mg/kg |
